Measured values from different studies.
Compare with care: the assays were run in different laboratories.
ALDH2: Aldehyde dehydrogenase, mitochondrial (ALDH2, Homo sapiens, UniProt P05091)
CHRM1: Muscarinic acetylcholine receptor M1 (CHRM1, Homo sapiens, UniProt P11229)
HDAC11: Histone deacetylase 11 (HDAC11, Homo sapiens, UniProt Q96DB2)
CYP3A4: Cytochrome P450 3A4 (CYP3A4, Homo sapiens, UniProt P08684)

| SMILES | target | test | system | setting | IC50 [µM] |
| --- | --- | --- | --- | --- | --- |
| CC(C)N(CCC(=O)c1ccc2ccccc2c1)Cc1ccccc1 | ALDH2 | enzyme activity, inhibitor, fluorescence |  |  | < 10 |
| Cc1cc2c(cc1C)N[C@H](c1ccccc1)[C@@H](O)C(=O)N2 | Tyrosine-protein kinase JAK1 (JAK1, Homo sapiens, UniProt P23458) | enzyme activity, inhibitor, ELISA |  |  | 0.804 |
| O=C(CCNC(=O)CNC(=O)CC(c1ccccc1)(c1ccccc1)c1ccccc1)NC[C@H]1CCCN(Cc2ccc(F)cc2)C1 | CHRM1 | ligand displacement, radioligand |  | cell membranes | 13.9 |
| CNC(=O)[C@H](Cc1c[nH]c2ccccc12)NC(=O)[C@@H](CC(=O)NO)CC(C)C | Collagenase 3 (MMP13, Homo sapiens, UniProt P45452) | enzyme activity, inhibitor |  |  | 0.000129 |
| Cc1ccc(OCC(=O)N[C@@H](Cc2c[nH]c3ccccc23)C(=O)OC(C)C)cc1 | Cytochrome P450 1A2 (CYP1A2, Homo sapiens, UniProt P05177) | enzyme activity, inhibitor | human, liver microsomes | 30 min | > 50 |
| CN(C)CCC=C1c2ccccc2CCc2ccccc21 | Short transient receptor potential channel 5 (Mus musculus, UniProt Q9QX29) | ion current, inhibitor, patch clamp |  |  | 2.88 |
| COc1ccc(N(Cc2nc(-c3ccc(F)cc3)cs2)C(=O)CCCCCC(=O)NO)cc1 | HDAC11 | enzyme activity, inhibitor |  |  | > 10 |
| O=C(CCNC(=O)CNC(=O)CC(c1ccccc1)(c1ccccc1)c1ccccc1)NC[C@@H]1CCCN(Cc2ccc(F)nc2)C1 | CHRM1 | ligand displacement, radioligand |  | cell membranes | > 30 |
| COc1ccc(N(Cc2csc(-c3ccc(Br)cc3)n2)C(=O)CCCCCC(=O)NO)cc1 | HDAC11 | enzyme activity, inhibitor |  |  | > 10 |
| CN(C)C(=O)c1cc2cnc(Nc3ccc(-c4ccc5c(=O)cc(N6CCOCC6)oc5c4)cc3)nc2n1C1CCCC1 | CYP3A4 | enzyme activity, inhibitor, fluorescence |  | pH 8 | 56.1 |
| O=C1Nc2ccccc2/C1=C\c1cc(F)c(O)c(F)c1 | ALDH2 | enzyme activity, inhibitor, fluorescence |  |  | 0.9 |
| N=C(N)c1ccc2cc(OC(=O)c3ccc(N=C(N)N)cc3)ccc2c1 | Coagulation factor XII (F12, Homo sapiens, UniProt P00748) | enzyme activity, inhibitor |  |  | 0.0326 |
| Cn1ccc(-c2ccc(-c3cc(C(=O)O)cc4cc(-c5ccc(C(F)(F)F)cc5)ccc34)cc2)n1 | CYP3A4 | enzyme activity, inhibitor |  |  | 10.8 |
| CCc1oc2cc(F)c(F)cc2c1C(=O)c1cc(Br)c(O)c(Br)c1 | Solute carrier organic anion transporter family member 1B1 (SLCO1B1, Homo sapiens, UniProt Q9Y6L6) | transporter uptake, inhibitor, radiometric |  | oocytes | 7.34 |
| OC[C@H]1O[C@@H](Oc2ccc(O)c3cccc(O)c23)[C@H](O)[C@@H](O)[C@@H]1O | ALDH2 | enzyme activity, inhibitor, fluorescence |  |  | < 10 |
| C=CCn1c(=O)c2cnc(Nc3ccc(N4CCN(C)CC4)cc3)nc2n1-c1ccc2c(n1)[C@@](O)(CC)CC2 | CYP3A4 | enzyme activity, inhibitor |  |  | 7 |
| Cc1cc2c(C(N)=O)c(N)n(-c3c(C)ccc(O)c3C)c2nc1C | RAF proto-oncogene serine/threonine-protein kinase (RAF1, Homo sapiens, UniProt P04049, Y340D/Y341D) | enzyme activity, inhibitor, ADP detection |  |  | 0.0044 |
| CCCN(CCC)S(=O)(=O)c1ccc(C(=O)O)cc1 | Taste receptor type 2 member 14 (TAS2R14, Homo sapiens, UniProt Q9NYV8) | inositol phosphate, antagonist, TR-FRET |  |  | 600 |
